Source: paper PMC10245936 (bioRxiv, 2023)
Where “and” joins values, the source holds several entries; their conditions need not be identical. Identical values can stand only once.

How the values were obtained:
GII.4 Sydney [P31] HuNoV = assay: HuNoV replication; format: cell-based, human norovirus; details: for SI: CC50 over EC50, J2 HIE line
Method in brief: (§1)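 Differentiated monolayers (24 h INTp, then 5 days INTd) received 100 TCID50 (TCID50 per genotype and HIE line by Reed-Muench) with compound in CMGF- plus 500 μM GCDCA for 1–2 h at 37°C. Cells were washed 3 times, then kept in compound-containing INTd with GCDCA for 24 h. Five ascending concentrations; vehicle 1% DMSO or 2% H2O final. Genome equivalents by RT-qPCR against a standard curve. Triplicate wells, duplicate qPCR. Dunnett versus vehicle; EC50/EC90 by nonlinear regression (top fixed at 100); SI = CC50/EC50.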

J2 HIE line = assay: HIE viability, CellTiter-Glo 2.0 Cell Viability Assay; format: cell-based, human; details: J2 HIEs, 24 h
HuNoV [1] = details: HIE monolayers; cited from earlier work
GII.3[P21] HuNoV = assay: HuNoV replication; format: cell-based, human norovirus
Method in brief: as §1

GII.17[P13] HuNoV = assay: HuNoV replication; format: cell-based, human norovirus
Method in brief: as §1

GI.1[P1] HuNoV = assay: HuNoV replication; format: cell-based, human norovirus; details: for EC90: 100 TCID50
Method in brief: as §1

GII.4 Sydney [P16] HuNoV = assay: HuNoV replication; format: cell-based, human norovirus; details: for SI: CC50 over EC50; for EC50 / EC90: 100 TCID50, 24 h
Method in brief: as §1

J4FUT2 HIE line = assay: HIE viability, CellTiter-Glo 2.0 Cell Viability Assay; format: cell-based, human; details: J4FUT2 HIEs, 24 h
[2] = HIE viability, CellTiter-Glo 2.0 Cell Viability Assay; format: cell-based; details: human, D2004 HIE line monolayers
Method in brief: (§2)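 CellTiter-Glo 2.0 read as directed by the manufacturer on 5-day-differentiated monolayers. Triplicate wells were given vehicle or compound in virus-free incubation medium for 24 h. CC50 from nonlinear regression of percent viability, with the bottom fixed at 0.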

[3] = as above; format: cell-based; details: human, J2004 HIE line monolayers
Method in brief: as §2

[4] = as above; format: cell-based; details: human, IL2004 HIE line monolayers
Method in brief: as §2

J2 HIEs = assay: Preliminary dose-range cytotoxicity assessment; format: cell-based, human; details: for monolayer integrity and propidium iodide staining: 24 h
5 HuNoV strains = assay: Antiviral pipeline, summary over all HuNoV strains and HIE lines tested; format: cell-based; details: Norovirus, in Homo sapiens
Method in brief: as §1

HuNoV [5] = details: 31 randomized patients, compared to placebo; ref NCT03395405; cited from earlier work
HuNoV [6] = details: HuNoV-infected, otherwise healthy patients, versus placebo; cited from earlier work
[7] = tested on: GI.1-based HuNoV replicon; details: Huh7 liver cells; cited from earlier work
GII.4 Sydney [P31] virus = details: adult jejunal HIE line plated as monolayers; cited from earlier work
[8] = tested on: adult jejunal HIE line (J2) monolayers; details: cited from earlier work
[9] = tested on: 3 different GII.4 HuNoV isolates; details: fetal ileum-derived 3D HIEs; non-cytotoxic concentration; cited from earlier work
HuNoV [10] = details: chronically infected HuNoV patients; cited from earlier work
[11] = standard adult NTZ dose, one 500 mg tablet by mouth twice daily; cited from earlier work
[12] = Norovirus, in Homo sapiens, 24 h
[13] = Norovirus, in Homo sapiens, 24 h, read-out: inhibition of replication
[14] = CC50 over EC50, J4FUT2 HIE line
[15] = J4FUT2 HIEs, at 40 and 80 μM, 24 h
[16] = Norovirus, in Homo sapiens, D2004 (duodenal) HIE line
[17] = Norovirus, in Homo sapiens, IL2004 (ileal) HIE line
[18] = Norovirus, in Homo sapiens, J2 HIE line
[19] = Norovirus, in Homo sapiens, J2004 (jejunal) HIE line

C[C@@]1(O)[C@H](O)[C@@H](CO)O[C@H]1n1ccc(N)nc1=O [2’CMC, 2’-C-methylcytidine]
SI (GII.4 Sydney [P31] HuNoV): > 31.6 | reduction of replication (GII.4 Sydney [P31] HuNoV; J2 HIEs, between 3 – 316 μM, 24 h): 0.12 – 2.65 log10 | EC50 (GII.4 Sydney [P31] HuNoV; [12]): 10 µM | EC90 (GII.4 Sydney [P31] HuNoV; [12]): 54 µM | inhibition at 316 µM (GII.4 Sydney [P31] HuNoV; [13]): 23.5 to 100% | cytotoxicity (luciferase-based viability assay) (J2 HIE line; any concentration tested (up to 316 μM)): not cytotoxic | HuNoV replication (HuNoV [1]): inhibit HuNoV replication

CC(=O)Oc1ccccc1C(=O)Nc1ncc([N+](=O)[O-])s1 [NTZ, nitazoxanide]
SI (GII.4 Sydney [P31] HuNoV): 1.9 | reduction in replication (GII.4 Sydney [P31] HuNoV; J2 HIEs, 40 μM, 24 h): 0.67 log10 | reduction in replication (GII.4 Sydney [P31] HuNoV; J2 HIEs, 80 μM, 24 h): 2.31 log10 | EC50 (GII.4 Sydney [P31] HuNoV; [12]): 37.1 µM | EC90 (GII.4 Sydney [P31] HuNoV; [12]): 43 µM | inhibition at 40 µM (GII.4 Sydney [P31] HuNoV; [13]): 76.7% | inhibition at 80 µM (GII.4 Sydney [P31] HuNoV; [13]): 99.5% | SI (GII.3[P21] HuNoV; [14]): 4.5 | average percent inhibition (GII.3[P21] HuNoV; [15]): 79.6 – 98.8% | EC50 (GII.3[P21] HuNoV; [12]): 14.4 µM | EC90 (GII.3[P21] HuNoV; [12]): > 80 µM | inhibition at 20 µM (GII.3[P21] HuNoV; Norovirus, in Homo sapiens, 24 h, read-out: average percent inhibition): 39.7 to 55.2% | SI (GII.17[P13] HuNoV; [14]): 1.9 | reduction in replication (GII.17[P13] HuNoV; J4FUT2 HIEs, 80 μM, 24 h): 1.5 log10 | EC50 (GII.17[P13] HuNoV; [12]): 33.4 µM | EC90 (GII.17[P13] HuNoV; [12]): > 80 µM | SI (GI.1[P1] HuNoV; [14]): 2.7 | EC90 (GI.1[P1] HuNoV; J4FUT2 HIE line, 24 h): 76 µM | inhibition in replication (GI.1[P1] HuNoV; [15]): 72.3 – 98.2% | reduction of genome equivalents (GI.1[P1] HuNoV; [15]): 0.6 – 1.8 log10 | EC50 (GI.1[P1] HuNoV; [12]): 27.4 µM | EC90 (GI.1[P1] HuNoV; Norovirus, in Homo sapiens, 24 h, J4FUT2 HIE line): 76.3 µM | inhibition of replication (significance) (GII.4 Sydney [P16] HuNoV; 40 μM, duodenal D2004 HIEs): significantly inhibitory | inhibition of replication (significance) (GII.4 Sydney [P16] HuNoV; 80 μM, across J2, D2004, J2004, IL2004 HIE lines): significantly inhibitory | SI (GII.4 Sydney [P16] HuNoV; D2004 HIE line): 1.2 | SI (GII.4 Sydney [P16] HuNoV; IL2004 HIE line): 1.4 | SI (GII.4 Sydney [P16] HuNoV; J2 HIE line): 4.0 | SI (GII.4 Sydney [P16] HuNoV; J2004 HIE line): 1.2 | EC50 (GII.4 Sydney [P16] HuNoV; J2 HIE line): 12.9 µM | EC50 (GII.4 Sydney [P16] HuNoV; [16]): 42.8 µM | EC90 (GII.4 Sydney [P16] HuNoV; [16]): > 80 µM | EC50 (GII.4 Sydney [P16] HuNoV; [17]): 40 µM | EC90 (GII.4 Sydney [P16] HuNoV; [17]): 46 µM | EC50 (GII.4 Sydney [P16] HuNoV; [18]): 12 µM | EC90 (GII.4 Sydney [P16] HuNoV; [18]): > 80 µM | EC50 (GII.4 Sydney [P16] HuNoV; [19]): 53.9 µM | EC90 (GII.4 Sydney [P16] HuNoV; [19]): > 80 µM | SIs (GII.4 Sydney [P16] HuNoV; span over duodenal, jejunal, and ileal lines derived from the same donor): 1.2 – 1.4 | viability (J2 HIE line; 80 μM): reduction in viability | cell viability (J4FUT2 HIE line; 80 μM, in tandem with GII.17 assay): significantly reduced cell viability | cytotoxicity (J4FUT2 HIE line; 40 and 80 μM, in tandem with GII.3 assay): cytotoxic | average viability (J4FUT2 HIE line; in tandem with GI.1 assay): steady up to 40 μM but significantly reduced at 80 μM | CC50 at 24 h [2]: 50.9 µM | CC50 at 24 h [3]: 63.1 µM | CC50 at 24 h [4]: 57 µM | monolayer integrity and propidium iodide staining (J2 HIEs; 32 μM): monolayers were intact and had few dead or damaged cells | monolayer integrity and propidium iodide staining (J2 HIEs; 100 μM and above): disassociation of the monolayer | cytotoxicity, CellTiter-Glo 2.0 (J2 HIEs; highest concentrations (≥100 μM) of range 3 to 316 μM): high cytotoxicity and detachment of the monolayer | EC50 (5 HuNoV strains): ≥ 10 µM | clinical resolution of symptoms (HuNoV [5]): did not improve clinical resolution of symptoms | fecal viral load (HuNoV [5]): no effect | symptom resolution (HuNoV [6]): symptom resolution significantly faster | replication of the replicon [7]: inhibited replication | inhibitory activity on replication (GII.4 Sydney [P31] virus): no inhibitory activity | highest dose tested that kept the cell monolayers intact ([8]; J2 HIE monolayers): 10 µM | HIE monolayer integrity ([8]; concentrations below 10 µM): intact | replication of HuNoV isolates [9]: reduced replication | clinical outcome versus other or no treatments (HuNoV [10]): no differences were reported

O=C(Nc1ncc([N+](=O)[O-])s1)c1ccccc1O [tizoxanide]
maximal concentrations of tizoxanide [11]: approximately 10 µg/mL and ~ 38 µM | replication of the replicon [7]: inhibited replication | replication of HuNoV isolates [9]: reduced replication
